Assay results as given in ChEMBL document CHEMBL3393025, “Discovery of dual leucine zipper kinase (DLK, MAP3K12) inhibitors with activity in neurodegeneration models” (J Med Chem, 2015).
Activity calls are given as the source filed them. The rule behind the calls is not given here.

Assays:
[1] = (§1) Neuroprotective activity in E14.5 rat embryo DRG neurons; format: functional; conditions: drg neuron
Method in brief: (§2)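 DRG neurons freshly dissected from E14.5 rat embryos, plated at 1200−2000 cells/well on an astrocyte monolayer in DMEM/F12 with N3 supplement, 0.18% glucose and 25 ng/mL NGF. 200 μM uridine and 100 μM 5-fluorodeoxyuridine added next day. Cultured 4 days before axon degeneration assay. IC50 reported.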

DRG neuron = assay: as §1; format: functional; method in brief: as §2
MDR1 = assay: Apparent permeability from apical to basolateral side in MDCK cells expressing human MDR1 at 5 uM after 60 to 180 mins by LC-MS/MS analysis; format: ADME, cell-based, Canis lupus familiaris; conditions: dog
[2] = target: T1, Dual specificity mitogen-activated protein kinase kinase 7 (Homo sapiens, UniProt O14733); assay: Inhibition of MKK7 (unknown origin)
T1 sequence (O14733 whole entry): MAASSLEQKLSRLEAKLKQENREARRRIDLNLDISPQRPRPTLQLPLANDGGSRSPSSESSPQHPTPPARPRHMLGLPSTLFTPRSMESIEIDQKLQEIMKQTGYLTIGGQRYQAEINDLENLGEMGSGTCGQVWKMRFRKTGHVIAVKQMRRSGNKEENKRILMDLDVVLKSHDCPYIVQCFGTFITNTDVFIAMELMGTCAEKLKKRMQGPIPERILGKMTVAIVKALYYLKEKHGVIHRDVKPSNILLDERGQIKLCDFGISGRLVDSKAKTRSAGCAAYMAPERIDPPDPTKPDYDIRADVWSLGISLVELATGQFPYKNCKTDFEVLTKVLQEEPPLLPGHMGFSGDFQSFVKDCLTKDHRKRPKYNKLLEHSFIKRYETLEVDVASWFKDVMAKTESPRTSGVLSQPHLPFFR

[3] = target: Mitogen-activated protein kinase 8 (Homo sapiens, UniProt P45983); assay: Inhibition of JNK1 (unknown origin)
[4] = target: Mitogen-activated protein kinase 9 (Homo sapiens, UniProt P45984); assay: Inhibition of JNK2 (unknown origin)
[5] = target: Mitogen-activated protein kinase kinase kinase 9 (Homo sapiens, UniProt P80192); assay: Inhibition of MLK1 (unknown origin)
[6] = target: Mitogen-activated protein kinase kinase kinase 10 (Homo sapiens, UniProt Q02779); assay: Inhibition of MLK2 (unknown origin)
[7] = target: Mitogen-activated protein kinase kinase kinase 11 (Homo sapiens, UniProt Q16584); assay: Inhibition of MLK3 (unknown origin)
[8] = target: Tyrosine-protein kinase Lck (Homo sapiens) (UniProt P06239); assay: Inhibition of LCK (unknown origin) at 0.1 uM
Method in brief: (§3)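 Kinase selectivity panel of 298 kinases, test compound at 0.1 μM, percent inhibition reported.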

[9] = target: Serine/threonine-protein kinase 16 (Homo sapiens) (UniProt O75716); assay: Inhibition of STK16 (unknown origin) at 0.1 uM; method in brief: as §3
[10] = target: Tyrosine-protein kinase SYK (Homo sapiens) (UniProt P43405); assay: Inhibition of Syk (unknown origin) at 0.1 uM; method in brief: as §3
[11] = Plasma clearance in mouse at 1 mg/kg, iv and 5 mg/kg, po; format: ADME, organism-based
Method in brief: (§4)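 Single-compound PK. Intravenous dose 1 mg/kg given as a 60% PEG solution. Oral dose 5 mg/kg given as an aqueous suspension in 1% methylcellulose. Plasma clearance, steady-state volume of distribution, half-life and oral bioavailability were determined from these doses.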

[12] = Plasma clearance in dog at 1 mg/kg, iv and 5 mg/kg, po; format: ADME, organism-based, Canis lupus familiaris; method in brief: as §4
[13] = Plasma clearance in cynomolgus monkey at 1 mg/kg, iv and 5 mg/kg, po; format: ADME, organism-based, Macaca fascicularis; method in brief: as §4
[14] = Volume of distribution at steady state in mouse at 1 mg/kg, iv and 5 mg/kg, po; format: ADME, organism-based; conditions: in vivo, read-out: Vdss; method in brief: as §4
[15] = Volume of distribution at steady state in rat at 1 mg/kg, iv and 5 mg/kg, po; format: ADME, organism-based; conditions: in vivo, read-out: Vdss; method in brief: as §4
[16] = Volume of distribution at steady state in cynomolgus monkey at 1 mg/kg, iv and 5 mg/kg, po; format: ADME, organism-based, Macaca fascicularis; conditions: in vivo, read-out: Vdss; method in brief: as §4
[17] = Half life in rat at 1 mg/kg, iv and 5 mg/kg, po; format: ADME, organism-based; conditions: in vivo; method in brief: as §4
[18] = Half life in dog at 1 mg/kg, iv and 5 mg/kg, po; format: ADME, organism-based, Canis lupus familiaris; conditions: in vivo; method in brief: as §4
[19] = Half life in cynomolgus monkey at 1 mg/kg, iv and 5 mg/kg, po; format: ADME, organism-based, Macaca fascicularis; conditions: in vivo; method in brief: as §4
[20] = Oral bioavailability in mouse at 5 mg/kg; format: ADME, organism-based; conditions: in vivo; method in brief: as §4
[21] = Oral bioavailability in rat at 5 mg/kg; format: ADME, organism-based; conditions: in vivo; method in brief: as §4
[22] = Oral bioavailability in dog at 5 mg/kg; format: ADME, organism-based, Canis lupus familiaris; conditions: in vivo; method in brief: as §4
[23] = Oral bioavailability in cynomolgus monkey at 5 mg/kg; format: ADME, organism-based, Macaca fascicularis; conditions: in vivo; method in brief: as §4
Mus musculus [24] = assay: Neuroprotective activity against po dosed C57Bl/6 mouse optic nerve crush model assessed as reduction of phosphorylated c-Jun level in retina administered 30 mins prior to nerve crush injury measured after 6 hrs by MSD ELISA; format: functional, organism-based
Method in brief: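 C57Bl/6 mice dosed orally at two dose levels (MCT suspension) or vehicle, 30 min before optic nerve crush. Retinal p-c-Jun measured 6 h post-injury by MSD ELISA, expressed relative to uncrushed vehicle controls. N = 5 vehicle, 6 per treated group. Mean ± SEM.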

Mus musculus [25] = assay: Neuroprotective activity against C57Bl/6 mouse Parkinson's disease model assessed as reduction of MPTP-induced increase in phosphorylated c-Jun level in substantia nigra at 37.5 to 75 mg/kg, po administered 30 mins prior to MPTP challenge followed by 2nd dosing after 12 and 24 hrs measured 1 hr post last dose by ELISA relative to vehicle-treated control; format: functional, organism-based

Sequence of Mitogen-activated protein kinase kinase kinase 11 (Q16584 whole entry): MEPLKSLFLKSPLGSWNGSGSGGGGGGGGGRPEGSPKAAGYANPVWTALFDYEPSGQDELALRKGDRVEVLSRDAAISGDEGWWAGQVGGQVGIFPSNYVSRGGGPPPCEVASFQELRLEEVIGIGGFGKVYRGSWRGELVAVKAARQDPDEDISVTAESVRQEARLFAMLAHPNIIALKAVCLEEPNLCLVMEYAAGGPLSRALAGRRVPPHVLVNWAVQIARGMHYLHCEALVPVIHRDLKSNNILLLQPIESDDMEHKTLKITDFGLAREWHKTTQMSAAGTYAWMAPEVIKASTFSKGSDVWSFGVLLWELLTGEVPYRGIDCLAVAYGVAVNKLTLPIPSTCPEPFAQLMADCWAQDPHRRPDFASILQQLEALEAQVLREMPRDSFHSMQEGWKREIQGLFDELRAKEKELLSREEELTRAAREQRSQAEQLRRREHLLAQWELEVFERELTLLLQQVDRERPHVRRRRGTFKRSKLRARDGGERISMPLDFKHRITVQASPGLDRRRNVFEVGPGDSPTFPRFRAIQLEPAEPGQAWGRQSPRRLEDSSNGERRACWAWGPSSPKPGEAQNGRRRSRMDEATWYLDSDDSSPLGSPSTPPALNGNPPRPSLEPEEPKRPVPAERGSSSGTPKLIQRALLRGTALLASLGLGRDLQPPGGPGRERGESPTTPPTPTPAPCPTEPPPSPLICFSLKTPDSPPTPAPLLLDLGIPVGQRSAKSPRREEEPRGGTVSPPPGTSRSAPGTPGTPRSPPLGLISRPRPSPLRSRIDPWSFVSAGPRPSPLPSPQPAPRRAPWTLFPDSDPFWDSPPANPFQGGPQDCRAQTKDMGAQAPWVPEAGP
Sequence of Mitogen-activated protein kinase kinase kinase 9 (P80192 whole entry): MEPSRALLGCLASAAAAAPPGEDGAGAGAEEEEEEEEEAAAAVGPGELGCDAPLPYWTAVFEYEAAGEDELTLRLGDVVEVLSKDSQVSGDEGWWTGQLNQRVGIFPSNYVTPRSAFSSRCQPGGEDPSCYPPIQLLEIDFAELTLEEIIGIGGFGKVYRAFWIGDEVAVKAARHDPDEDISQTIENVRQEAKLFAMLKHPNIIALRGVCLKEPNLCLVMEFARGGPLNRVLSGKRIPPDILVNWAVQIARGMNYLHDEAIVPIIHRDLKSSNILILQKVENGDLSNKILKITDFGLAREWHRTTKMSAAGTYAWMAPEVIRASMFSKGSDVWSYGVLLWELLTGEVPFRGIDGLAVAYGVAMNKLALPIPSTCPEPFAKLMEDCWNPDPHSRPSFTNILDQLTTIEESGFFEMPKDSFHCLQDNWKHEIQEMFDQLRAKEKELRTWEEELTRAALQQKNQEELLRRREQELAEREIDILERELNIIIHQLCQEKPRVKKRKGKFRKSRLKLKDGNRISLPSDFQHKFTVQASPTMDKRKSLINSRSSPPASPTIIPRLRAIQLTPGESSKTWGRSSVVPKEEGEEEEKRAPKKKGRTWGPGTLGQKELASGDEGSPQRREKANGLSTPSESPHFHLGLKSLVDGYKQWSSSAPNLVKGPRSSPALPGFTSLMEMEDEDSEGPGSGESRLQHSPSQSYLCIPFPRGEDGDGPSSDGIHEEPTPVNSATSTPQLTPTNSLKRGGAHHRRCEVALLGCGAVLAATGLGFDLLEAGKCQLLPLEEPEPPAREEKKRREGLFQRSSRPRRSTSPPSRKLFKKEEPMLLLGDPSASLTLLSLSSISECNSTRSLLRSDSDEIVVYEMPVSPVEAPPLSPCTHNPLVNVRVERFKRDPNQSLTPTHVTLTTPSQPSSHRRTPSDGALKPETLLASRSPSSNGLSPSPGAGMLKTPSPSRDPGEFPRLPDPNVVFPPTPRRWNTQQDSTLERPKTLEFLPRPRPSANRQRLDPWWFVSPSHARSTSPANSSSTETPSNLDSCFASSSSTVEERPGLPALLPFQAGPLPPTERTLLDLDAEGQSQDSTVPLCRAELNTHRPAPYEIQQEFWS
Sequence of Mitogen-activated protein kinase 8 (P45983 whole entry): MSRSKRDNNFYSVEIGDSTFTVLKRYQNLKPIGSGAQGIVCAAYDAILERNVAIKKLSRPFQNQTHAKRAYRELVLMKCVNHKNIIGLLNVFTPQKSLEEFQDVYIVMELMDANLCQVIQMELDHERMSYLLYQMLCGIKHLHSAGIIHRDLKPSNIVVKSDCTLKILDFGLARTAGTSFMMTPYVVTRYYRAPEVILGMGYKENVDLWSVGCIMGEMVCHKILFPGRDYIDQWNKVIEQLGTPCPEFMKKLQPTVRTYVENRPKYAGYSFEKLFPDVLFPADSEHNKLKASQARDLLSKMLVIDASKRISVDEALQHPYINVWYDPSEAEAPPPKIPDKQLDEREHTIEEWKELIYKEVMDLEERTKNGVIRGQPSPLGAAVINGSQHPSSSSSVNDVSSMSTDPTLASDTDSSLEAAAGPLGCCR
Sequence of Tyrosine-protein kinase Lck (Homo sapiens) (P06239 2-509 limits assumed): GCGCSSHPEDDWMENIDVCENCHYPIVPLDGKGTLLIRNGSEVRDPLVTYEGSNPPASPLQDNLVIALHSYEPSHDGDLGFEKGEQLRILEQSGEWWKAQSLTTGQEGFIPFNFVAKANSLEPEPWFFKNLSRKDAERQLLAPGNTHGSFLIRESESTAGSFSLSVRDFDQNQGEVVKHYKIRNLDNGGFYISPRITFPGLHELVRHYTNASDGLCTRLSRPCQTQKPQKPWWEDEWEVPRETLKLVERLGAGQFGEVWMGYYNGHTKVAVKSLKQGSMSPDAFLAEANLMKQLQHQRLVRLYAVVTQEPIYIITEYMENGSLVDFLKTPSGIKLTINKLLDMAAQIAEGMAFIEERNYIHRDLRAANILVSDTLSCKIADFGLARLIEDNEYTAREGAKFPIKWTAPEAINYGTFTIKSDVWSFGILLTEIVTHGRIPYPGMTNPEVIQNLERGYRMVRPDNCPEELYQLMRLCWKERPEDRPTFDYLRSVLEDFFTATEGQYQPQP
Sequence of Mitogen-activated protein kinase kinase kinase 10 (Q02779 whole entry): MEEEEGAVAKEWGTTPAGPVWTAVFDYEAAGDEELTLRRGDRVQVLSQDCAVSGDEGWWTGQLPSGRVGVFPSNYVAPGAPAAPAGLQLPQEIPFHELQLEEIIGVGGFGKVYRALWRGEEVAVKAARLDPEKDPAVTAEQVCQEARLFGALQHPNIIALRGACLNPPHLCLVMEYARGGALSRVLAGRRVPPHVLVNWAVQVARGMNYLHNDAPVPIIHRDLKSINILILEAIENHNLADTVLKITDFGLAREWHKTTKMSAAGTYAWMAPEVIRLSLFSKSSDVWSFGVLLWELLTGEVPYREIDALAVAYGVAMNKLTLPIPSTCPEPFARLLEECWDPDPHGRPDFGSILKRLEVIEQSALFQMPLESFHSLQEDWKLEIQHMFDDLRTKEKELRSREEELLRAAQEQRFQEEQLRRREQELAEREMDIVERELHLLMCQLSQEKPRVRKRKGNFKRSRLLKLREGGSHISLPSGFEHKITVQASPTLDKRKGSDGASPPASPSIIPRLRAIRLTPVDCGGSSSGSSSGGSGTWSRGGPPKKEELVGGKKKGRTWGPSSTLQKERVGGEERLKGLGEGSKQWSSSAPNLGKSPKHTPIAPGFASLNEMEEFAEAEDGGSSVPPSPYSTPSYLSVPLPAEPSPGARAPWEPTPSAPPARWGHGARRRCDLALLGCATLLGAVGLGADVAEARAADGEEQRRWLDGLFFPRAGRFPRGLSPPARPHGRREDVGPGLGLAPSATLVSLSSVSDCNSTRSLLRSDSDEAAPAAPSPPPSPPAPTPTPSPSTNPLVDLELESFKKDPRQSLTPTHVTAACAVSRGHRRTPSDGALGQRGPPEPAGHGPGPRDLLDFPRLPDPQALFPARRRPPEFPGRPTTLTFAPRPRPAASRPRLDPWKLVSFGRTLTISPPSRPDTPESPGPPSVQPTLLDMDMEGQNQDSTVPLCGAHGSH
Sequence of Mitogen-activated protein kinase 9 (P45984 whole entry): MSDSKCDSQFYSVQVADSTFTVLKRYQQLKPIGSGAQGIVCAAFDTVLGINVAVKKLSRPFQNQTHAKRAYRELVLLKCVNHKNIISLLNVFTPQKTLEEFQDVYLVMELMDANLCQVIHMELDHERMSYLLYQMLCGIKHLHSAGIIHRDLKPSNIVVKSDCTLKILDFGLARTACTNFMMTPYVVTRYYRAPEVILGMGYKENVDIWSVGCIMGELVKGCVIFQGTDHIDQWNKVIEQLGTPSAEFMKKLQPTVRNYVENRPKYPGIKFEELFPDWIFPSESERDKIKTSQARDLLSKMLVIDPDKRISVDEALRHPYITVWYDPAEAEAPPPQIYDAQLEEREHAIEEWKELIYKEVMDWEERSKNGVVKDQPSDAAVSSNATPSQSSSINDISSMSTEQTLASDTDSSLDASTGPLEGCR
Sequence of Serine/threonine-protein kinase 16 (Homo sapiens) (O75716 whole entry): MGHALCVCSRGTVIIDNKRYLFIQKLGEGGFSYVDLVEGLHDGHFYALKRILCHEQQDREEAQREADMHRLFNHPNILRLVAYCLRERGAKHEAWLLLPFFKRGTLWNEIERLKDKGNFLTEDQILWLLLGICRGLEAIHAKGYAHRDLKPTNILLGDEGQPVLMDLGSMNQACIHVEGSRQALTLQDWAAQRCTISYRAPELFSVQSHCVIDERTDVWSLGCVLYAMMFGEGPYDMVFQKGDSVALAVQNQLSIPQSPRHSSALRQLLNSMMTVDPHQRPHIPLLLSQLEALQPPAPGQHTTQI

With N#Cc1ccnc(Nc2cc(C3CCN(C4COC4)CC3)cc(N3CCC(F)(F)C3)n2)c1 the IC50 [1] was 107 nM, the Activity (DRG neuron) was “Dose-dependent effect” and the Papp A→B at 5 µM (MDR1) was 6 ×10⁻⁶ cm/s. It also gave an IC50 [2] greater than 5000 nM, an IC50 [3] of 129 nM and an IC50 [4] of 514 nM. It also gave an IC50 [5] of 67.8 nM, an IC50 [6] of 767 nM and an IC50 [7] of 602 nM. It also gave an inhibition [8] greater than 80%, an inhibition [9] greater than 80% and an inhibition [10] greater than 80%. For the same compound, the clearance [11] was 56 mL/min/kg, the clearance [12] was 41 mL/min/kg and the clearance [13] was 16 mL/min/kg. For the same compound, the Vd [14] was 2.5 L/kg, the Vd [15] was 3.7 L/kg and the Vd [16] was 3.1 L/kg. It also gave a half-life [17] of 1.8 h, a half-life [18] of 4 h and a half-life [19] of 2.4 h. It also gave a bioavailability [20] of 45%, a bioavailability [21] of 63% and a bioavailability [22] of 32%. For the same compound, the bioavailability [23] was 19%, the Activity (Mus musculus [24]) was “Dose-dependent effect” and the Activity (Mus musculus [25]) was “Active”.
